Data: ChEMBL document CHEMBL4177770, “Discovery of MK-6169, a Potent Pan-Genotype Hepatitis C Virus NS5A Inhibitor with Optimized Activity against Common Resistance-Associated Substitutions” (J Med Chem, 2018)
Substitutions are numbered along the chain they refer to.

Columns and labels:
[1] = Oral bioavailability in Beagle dog at 5 mg/kg by LC/MS method; format: ADME, organism-based, Canis lupus familiaris; conditions: in vivo
Outline: (§1)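 Beagle dogs, two animals per dosing group. Oral dose was given in 10% TWEEN. Blood was collected and spun to plasma, and plasma compound levels were measured by LC/MS.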

[2] = target: T1, Nonstructural protein 5A (Hepatitis C virus) (UniProt Q5L478); experiment: Inhibition of NS5A L31M mutant in HCV genotype 2b infected in HuH7 replicon cells assessed as decrease in viral replication after 3 days by RT-PCR method; format: cell-based; conditions: Hepatitis C virus subtype 2b
T1 sequence (whole entry): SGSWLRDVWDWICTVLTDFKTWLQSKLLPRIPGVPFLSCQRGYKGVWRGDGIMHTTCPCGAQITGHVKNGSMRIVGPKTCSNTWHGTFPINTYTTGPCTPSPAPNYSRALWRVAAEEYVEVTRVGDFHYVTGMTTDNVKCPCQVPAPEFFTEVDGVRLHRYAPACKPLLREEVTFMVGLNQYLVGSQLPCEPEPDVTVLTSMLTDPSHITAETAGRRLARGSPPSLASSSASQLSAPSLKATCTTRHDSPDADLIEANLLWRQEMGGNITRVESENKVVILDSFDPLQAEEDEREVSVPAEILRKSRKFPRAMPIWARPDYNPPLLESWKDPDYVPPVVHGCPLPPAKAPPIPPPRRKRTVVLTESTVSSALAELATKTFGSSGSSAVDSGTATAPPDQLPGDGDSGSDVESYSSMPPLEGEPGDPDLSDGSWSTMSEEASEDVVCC

[3] = target: T1, Nonstructural protein 5A (Hepatitis C virus); experiment: Inhibition of NS5A in HCV genotype 3a infected in HuH7 replicon cells assessed as decrease in viral replication after 3 days by RT-PCR method; format: cell-based; conditions: Hepatitis C virus subtype 3a
[4] = Drug level in Beagle dog at 5 mg/kg, po measured at 24 hrs by LC/MS method; format: ADME, organism-based, Canis lupus familiaris; conditions: in vivo, read-out: Drug uptake; outline: as §1
[5] = Cmax in Wistar Han rat at 100 mg/kg, po by LC/MS method; format: ADME, organism-based; set-up: dose 100 mg/kg, route oral; conditions: in vivo
Outline: (§2)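 Single rising oral dose study in fed male Wistar Han rats, dosed PO in 10% TWEEN at the indicated doses. Plasma was obtained by centrifuging the blood, and compound levels were determined by LC/MS.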

[6] = Drug level in Wistar Han rat at 100 mg/kg, po measured at 24 hrs by LC/MS method; format: ADME, organism-based; conditions: in vivo, read-out: Drug uptake; outline: as §2
[7] = Resistance ratio of EC90 for NS5A in HCV genotype 4a infected in HuH7 replicon cells to EC90 for NS5A in HCV genotype 1a infected in HuH7 replicon cells; format: cell-based
[8] = Cmax in Beagle dog at 5 mg/kg, po by LC/MS method; format: ADME, organism-based, Canis lupus familiaris; set-up: dose 5 mg/kg, route oral; conditions: in vivo; outline: as §1
[9] = Half life in Wistar Han rat at 2 mg/kg, iv by LC/MS method; format: ADME, organism-based; conditions: in vivo
Outline: (§3)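 Male Wistar Han rats, two per group, dosed IV at 2 mg/kg in 60% PEG200. Plasma was obtained by centrifuging the blood, and compound concentrations were measured by LC/MS.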

[10] = Drug level in Wistar Han rat at 10 mg/kg, po measured at 24 hrs by LC/MS method; format: ADME, organism-based; conditions: in vivo, read-out: Drug uptake
Outline: (§4)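 Male Wistar Han rats, two per dosing group, dosed orally at 10 mg/kg in 10% TWEEN. Plasma was separated from collected blood by centrifugation and analysed by LC/MS.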

[11] = Tmax in Wistar Han rat at 300 mg/kg, po by LC/MS method; format: ADME, organism-based; conditions: in vivo; outline: as §2
[12] = test system: Hepatitis C virus subtype 1a; experiment: Resistance ratio of EC90 for NS5A L31V mutant in HCV genotype 1a infected in HuH7 replicon cells to EC90 for NS5A in HCV genotype 1a infected in HuH7 replicon cells; format: cell-based
[13] = MRT in Wistar Han rat at 100 mg/kg, po by LC/MS method; format: ADME, organism-based; conditions: in vivo; outline: as §2
[14] = target: T1, Nonstructural protein 5A (Hepatitis C virus); experiment: Inhibition of NS5A in HCV genotype 1b infected in HuH7 replicon cells assessed as decrease in viral replication after 3 days by RT-PCR method; format: cell-based; conditions: Hepatitis C virus subtype 1b
[15] = Half life in Beagle dog at 1 mg/kg, iv by LC/MS method; format: ADME, organism-based, Canis lupus familiaris; conditions: in vivo
Outline: (§5)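 Beagle dogs, two animals per group, dosed IV at 1 mg/kg in 60% PEG200. Plasma was prepared from collected blood by centrifugation, and compound was quantified by LC/MS.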

[16] = Clearance in Wistar Han rat at 2 mg/kg, iv by LC/MS method; format: ADME, organism-based; conditions: in vivo; outline: as §3
[17] = Resistance ratio of EC90 for NS5A in HCV genotype 1b infected in HuH7 replicon cells to EC90 for NS5A in HCV genotype 1a infected in HuH7 replicon cells; format: cell-based
[18] = AUC in Wistar Han rat at 100 mg/kg, po by LC/MS method; format: ADME, organism-based; conditions: in vivo; outline: as §2
[19] = test system: Hepatitis C virus subtype 1a; experiment: Resistance ratio of EC90 for NS5A Y93H mutant in HCV genotype 1a infected in HuH7 replicon cells to EC90 for NS5A in HCV genotype 1a infected in HuH7 replicon cells; format: cell-based
[20] = AUC in Beagle dog at 5 mg/kg, po by LC/MS method; format: ADME, organism-based, Canis lupus familiaris; conditions: in vivo; outline: as §1
[21] = Tmax in Wistar Han rat at 10 mg/kg, po by LC/MS method; format: ADME, organism-based; conditions: in vivo; outline: as §4
[22] = AUC in Wistar Han rat at 10 mg/kg, po by LC/MS method; format: ADME, organism-based; conditions: in vivo; outline: as §4
[23] = target: T1, Nonstructural protein 5A (Hepatitis C virus); experiment: Inhibition of NS5A in HCV genotype 1a infected in HuH7 replicon cells assessed as decrease in viral replication after 3 days by RT-PCR method; format: cell-based; conditions: Hepatitis C virus subtype 1a
[24] = Tmax in Wistar Han rat at 100 mg/kg, po by LC/MS method; format: ADME, organism-based; conditions: in vivo; outline: as §2
[25] = Resistance ratio of EC90 for NS5A in HCV genotype 3a infected in HuH7 replicon cells to EC90 for NS5A in HCV genotype 1a infected in HuH7 replicon cells; format: cell-based
[26] = Resistance ratio of EC90 for NS5A L31M mutant in HCV genotype 2b infected in HuH7 replicon cells to EC90 for NS5A in HCV genotype 1a infected in HuH7 replicon cells; format: cell-based
[27] = Oral bioavailability in Wistar Han rat at 10 mg/kg by LC/MS method; format: ADME, organism-based; conditions: in vivo; outline: as §4
[28] = test system: T2, Nonstructural protein 5A (Hepatitis C virus), Q5L478 [Y93H]; experiment: Inhibition of NS5A Y93H mutant in HCV genotype 1a infected in HuH7 replicon cells assessed as decrease in viral replication after 3 days by RT-PCR method; format: cell-based; conditions: Hepatitis C virus subtype 1a
T2 sequence (whole entry): T1 sequence (whole entry) with Y93H

[29] = Cmax in Wistar Han rat at 300 mg/kg, po by LC/MS method; format: ADME, organism-based; set-up: dose 300 mg/kg, route oral; conditions: in vivo; outline: as §2
[30] = target: T1, Nonstructural protein 5A (Hepatitis C virus); experiment: Inhibition of NS5A L31V mutant in HCV genotype 1a infected in HuH7 replicon cells assessed as decrease in viral replication after 3 days by RT-PCR method; format: cell-based; conditions: Hepatitis C virus subtype 1a
[31] = AUC in Wistar Han rat at 300 mg/kg, po by LC/MS method; format: ADME, organism-based; conditions: in vivo; outline: as §2
[32] = Cmax in Wistar Han rat at 10 mg/kg, po by LC/MS method; format: ADME, organism-based; set-up: dose 10 mg/kg, route oral; conditions: in vivo; outline: as §4
[33] = target: T1, Nonstructural protein 5A (Hepatitis C virus); experiment: Inhibition of NS5A in HCV genotype 4a infected in HuH7 replicon cells assessed as decrease in viral replication after 3 days by RT-PCR method; format: cell-based; conditions: Hepatitis C virus subtype 4a
[34] = MRT in Wistar Han rat at 10 mg/kg, po by LC/MS method; format: ADME, organism-based; conditions: in vivo; outline: as §4
[35] = Drug level in Wistar Han rat at 300 mg/kg, po measured at 24 hrs by LC/MS method; format: ADME, organism-based; conditions: in vivo, read-out: Drug uptake; outline: as §2
[36] = Clearance in Beagle dog at 1 mg/kg, iv by LC/MS method; format: ADME, organism-based, Canis lupus familiaris; conditions: in vivo; outline: as §5
[37] = MRT in Wistar Han rat at 300 mg/kg, po by LC/MS method; format: ADME, organism-based; conditions: in vivo; outline: as §2
[38] = target: Genome polyprotein (Hepatitis C virus genotype 1b (isolate Con1) (HCV)) (UniProt Q9WMX2); experiment: Inhibition of NS5A in HCV genotype 1b Con1 infected in HB1 replicon cells assessed as decrease in viral replication by TaqMan-based assay; format: cell-based
[39] = target: Genome polyprotein (Hepatitis C virus genotype 3a (isolate NZL1) (HCV)) (UniProt Q81258); experiment: Inhibition of NS5A in HCV genotype 3a NZL1 infected in HB1 replicon cells assessed as decrease in viral replication by TaqMan-based assay; format: cell-based
Sequence of Genome polyprotein (Hepatitis C virus genotype 3a (isolate NZL1) (HCV)) (Q81258 whole entry): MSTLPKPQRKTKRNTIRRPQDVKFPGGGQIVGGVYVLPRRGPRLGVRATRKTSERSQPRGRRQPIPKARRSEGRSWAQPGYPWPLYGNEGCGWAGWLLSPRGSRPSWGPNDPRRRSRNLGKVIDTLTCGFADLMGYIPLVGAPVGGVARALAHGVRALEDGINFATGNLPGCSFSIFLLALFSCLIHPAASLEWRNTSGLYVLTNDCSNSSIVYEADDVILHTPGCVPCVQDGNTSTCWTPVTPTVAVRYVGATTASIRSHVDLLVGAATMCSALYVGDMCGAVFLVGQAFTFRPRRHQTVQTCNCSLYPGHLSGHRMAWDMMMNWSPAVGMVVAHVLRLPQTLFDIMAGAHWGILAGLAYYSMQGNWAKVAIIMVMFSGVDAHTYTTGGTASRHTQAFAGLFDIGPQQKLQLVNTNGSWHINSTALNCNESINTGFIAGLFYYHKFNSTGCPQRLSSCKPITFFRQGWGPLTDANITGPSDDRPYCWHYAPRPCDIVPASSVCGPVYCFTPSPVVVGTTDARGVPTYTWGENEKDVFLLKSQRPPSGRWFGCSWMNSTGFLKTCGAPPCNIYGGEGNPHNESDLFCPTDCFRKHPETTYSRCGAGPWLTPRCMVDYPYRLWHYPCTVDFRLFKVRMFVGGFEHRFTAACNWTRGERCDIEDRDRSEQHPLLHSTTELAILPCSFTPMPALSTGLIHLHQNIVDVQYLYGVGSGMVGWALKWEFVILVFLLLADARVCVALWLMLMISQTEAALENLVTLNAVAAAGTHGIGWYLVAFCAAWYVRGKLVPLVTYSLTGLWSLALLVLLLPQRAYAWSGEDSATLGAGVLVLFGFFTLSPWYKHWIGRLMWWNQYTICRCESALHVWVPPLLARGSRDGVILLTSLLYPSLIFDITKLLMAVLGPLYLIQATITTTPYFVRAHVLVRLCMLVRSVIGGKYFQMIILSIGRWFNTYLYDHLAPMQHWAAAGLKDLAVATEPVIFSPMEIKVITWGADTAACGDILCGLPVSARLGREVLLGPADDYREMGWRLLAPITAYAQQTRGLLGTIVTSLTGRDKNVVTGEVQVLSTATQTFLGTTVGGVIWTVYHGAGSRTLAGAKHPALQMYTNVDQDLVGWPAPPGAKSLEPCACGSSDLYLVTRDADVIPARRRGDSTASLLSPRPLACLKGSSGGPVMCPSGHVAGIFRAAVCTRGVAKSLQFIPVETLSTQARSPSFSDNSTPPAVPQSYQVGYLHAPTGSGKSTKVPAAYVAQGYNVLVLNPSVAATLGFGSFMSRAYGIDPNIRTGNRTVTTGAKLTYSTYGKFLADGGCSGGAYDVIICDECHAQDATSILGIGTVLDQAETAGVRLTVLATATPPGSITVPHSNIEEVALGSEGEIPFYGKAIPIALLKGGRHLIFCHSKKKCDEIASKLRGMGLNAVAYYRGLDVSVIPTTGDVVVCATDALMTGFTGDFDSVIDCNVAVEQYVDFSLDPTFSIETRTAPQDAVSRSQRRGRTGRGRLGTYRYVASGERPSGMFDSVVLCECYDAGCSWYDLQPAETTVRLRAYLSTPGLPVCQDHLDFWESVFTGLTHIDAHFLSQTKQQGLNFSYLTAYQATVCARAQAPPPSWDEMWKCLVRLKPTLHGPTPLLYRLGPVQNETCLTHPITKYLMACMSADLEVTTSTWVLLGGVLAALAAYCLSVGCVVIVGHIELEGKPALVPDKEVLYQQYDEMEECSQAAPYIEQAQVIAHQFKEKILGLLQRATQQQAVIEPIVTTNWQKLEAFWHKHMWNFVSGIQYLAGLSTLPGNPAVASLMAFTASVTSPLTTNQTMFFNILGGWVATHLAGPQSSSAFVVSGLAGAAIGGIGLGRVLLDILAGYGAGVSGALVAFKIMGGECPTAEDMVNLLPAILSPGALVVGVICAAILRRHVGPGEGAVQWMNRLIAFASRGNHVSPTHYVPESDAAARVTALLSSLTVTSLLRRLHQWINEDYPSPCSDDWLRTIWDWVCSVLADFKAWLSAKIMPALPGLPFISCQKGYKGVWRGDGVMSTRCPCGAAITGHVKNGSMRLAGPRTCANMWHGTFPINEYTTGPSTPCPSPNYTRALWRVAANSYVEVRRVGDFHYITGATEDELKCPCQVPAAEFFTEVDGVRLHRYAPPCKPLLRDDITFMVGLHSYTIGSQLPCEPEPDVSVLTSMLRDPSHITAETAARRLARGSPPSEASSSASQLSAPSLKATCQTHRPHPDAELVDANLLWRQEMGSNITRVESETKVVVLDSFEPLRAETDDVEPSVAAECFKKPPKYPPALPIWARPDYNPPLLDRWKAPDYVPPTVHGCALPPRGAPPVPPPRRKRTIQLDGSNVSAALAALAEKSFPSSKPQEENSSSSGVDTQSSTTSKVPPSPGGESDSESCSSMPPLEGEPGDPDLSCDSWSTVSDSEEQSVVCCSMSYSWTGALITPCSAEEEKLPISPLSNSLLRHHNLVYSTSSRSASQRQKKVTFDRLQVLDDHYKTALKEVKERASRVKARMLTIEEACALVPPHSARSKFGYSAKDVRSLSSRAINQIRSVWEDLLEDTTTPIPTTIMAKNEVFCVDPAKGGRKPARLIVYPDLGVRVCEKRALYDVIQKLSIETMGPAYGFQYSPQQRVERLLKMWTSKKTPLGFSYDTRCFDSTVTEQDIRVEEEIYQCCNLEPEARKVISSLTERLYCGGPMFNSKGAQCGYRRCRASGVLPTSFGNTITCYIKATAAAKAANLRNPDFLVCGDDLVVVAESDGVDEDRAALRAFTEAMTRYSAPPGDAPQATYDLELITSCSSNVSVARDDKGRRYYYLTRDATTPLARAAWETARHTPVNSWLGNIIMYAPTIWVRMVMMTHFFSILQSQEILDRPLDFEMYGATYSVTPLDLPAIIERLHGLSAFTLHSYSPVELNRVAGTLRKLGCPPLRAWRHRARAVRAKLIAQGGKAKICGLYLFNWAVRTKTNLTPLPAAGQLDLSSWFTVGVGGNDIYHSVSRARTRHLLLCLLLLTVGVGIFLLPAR

## COC(=O)N[C@H](C(=O)N1CCC[C@H]1c1ncc(-c2cc(F)c3c(c2)O[C@@H](c2ccc(C4CC4)s2)n2c-3cc3cc(-c4cnc([C@@H]5CCCN5C(=O)[C@@H](NC(=O)OC)C5CCOCC5)[nH]4)ccc32)[nH]1)C(C)C
[1]
  bioavailability: 11%
[2]
  EC90: 14 pM
[3]
  EC90: 8 pM
[4]
  concentration at 24 h: 22 nM
[5]
  Cmax: 200 nM
[6]
  concentration at 24 h: 11 nM
[7]
  Ratio: < 10
[8]
  Cmax: 460 nM
[9]
  half-life: 4 h
[10]
  concentration at 24 h: 2 to 1000 nM
[11]
  Tmax: 4 h
[12]
  Ratio: < 10
[13]
  MRT: 8.3 h
[14]
  EC90: 5 pM
[15]
  half-life: 4.2 h
[16]
  clearance: 18 mL/min/kg
[17]
  Ratio: < 10
[18]
  AUC: 1.64 µM·h
[19]
  Ratio: < 10
[20]
  AUC: 2.61 µM·h
[21]
  Tmax: 3 h
[22]
  AUC: 0.14 to 0.29 µM·h
[23]
  EC90: 4 pM
[24]
  Tmax: 4 h
[25]
  Ratio: < 10
[26]
  Ratio: < 10
[27]
  bioavailability: 3.1%
[28]
  EC90: 18 pM
[29]
  Cmax: 360 nM
[30]
  EC90: 6 pM
[31]
  AUC: 3.99 µM·h
[32]
  Cmax: 34 to 20000 nM
[33]
  EC90: 5 pM
[34]
  MRT: 7.9 h
[35]
  concentration at 24 h: 32 nM
[36]
  clearance: 4 mL/min/kg
[37]
  MRT: 9.9 h

## COC(=O)N[C@H](C(=O)N1CCC[C@H]1c1nc(-c2ccc3c(c2)O[C@@H](c2ccccc2)n2c-3cc3cc(-c4c[nH]c([C@@H]5CCCN5C(=O)[C@@H](NC(=O)OC)C(C)C)n4)ccc32)c[nH]1)C(C)C
[38]
  EC90: 6 pM
[39]
  EC90: 120 pM
